High-throughput results (PubChem)
Shown are actives, neighbours in structure and some others; about 5% of the full set was active somewhere.
Mdm2 MdmX PPI: inhibitors of human Mdm2/MdmX interaction; SaOS-2 split-luciferase Mdm2/MdmX complementation, luminescence; inhibition, % at 8 µM; 3% of 330,000 active; AID 485346;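 active = inhibition of at least 50% at 8 µM in the primary screen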
UPR CHOP act: activators of apoptotic arm of unfolded protein response (CHOP); CHO-CHOP luciferase reporter, UPR activation, luminescence; percent of tunicamycin response over DMSO baseline; activation, % at 10 µM; 0.34% of 330,000 active; AID 449763;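 active = at 10 µM dose, activation of 40% or more, normalized to positive control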
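measured by = luciferase luminescence | assay system = CHO-CHOP cells, stable luciferase reporter of PERK-eIF2a-CHOP signalling | amount = 500 reporter cells seeded per well | timing = 6 h compound exposure at 37 °C after overnight seeding | controls = positive tunicamycin 10 µg/mL, negative DMSO alone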
UPR XBP1 act: adaptive UPR (XBP1) activation; CHO-XBP1 luciferase reporter, IRE1-XBP1 UPR activation, luminescence; percent of tunicamycin response, DMSO as zero; activation, % at 20 µM; 0.33% of 330,000 active; AID 463104;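 active = versus positive control, 20 µM dose yields 30% or more activation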
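Material: CHO cell line with stable XBP1 luciferase reporter; schedule: 16-18 h cell attachment at 37 °C, then 6 h compound exposure; signal: glow luminescence from Steady-Glo reagent; medium: serum-containing F12 medium, 10% FBS; benchmarks: tunicamycin 10 µg/mL and vehicle-only wells; read-out: percent activation relative to tunicamycin reference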
T cruzi inh: T. cruzi replication inhibition; 1.4% of 300,000 active; inhibition, % (test concentration not listed); T. cruzi beta-gal in NIH3T3, luminescence, 90 h;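 active = mean inhibition across valid replicates above about 55%, limit read from the data; inconclusive = mean below that limit but half or more replicates reach it; inactive = mean below it, under half of replicates reach it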;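 also: signal also drops with host cell toxicity which is not excluded here; higher percent means less beta-gal luminescence so fewer parasites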
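Read-out: Parasite load inhibition, % | Test system: Mouse NIH/3T3 fibroblasts infected with β-gal-expressing T. cruzi Tulahuen C4 | Amount: 5,000 cells/well | Medium: DMEM, 2% fetal bovine serum | Signal: GalScreen β-gal luminescence, detergent lysis, 60 min | Timing: 3 h attach, ≥90 h co-culture | Also added: Tulahuen C4 trypomastigotes, 5000/well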
Beta cell apopt: beta cell apoptosis inhibition | 0.8% of 300,000 active | protection from apoptosis, % (test concentration not listed) | AID 435005 | INS-1E cytokine-induced death, ATP luminescence, 48 h; percent of positive-control rescue, neutral wells zero;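 active = Every replicate reaches about 75%, or at least half do and their mean reaches it too, limit read from the data; inconclusive = At least half of replicates reach the limit but their mean does not; inactive = Under half of replicates reach the limit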;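 also: higher means more ATP so stronger rescue from cytokine killing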
CSC inhib: blocks cancer stem cells. inhibition, % at 7.5 µM. cancer stem cell-like cells viability, luminescence. AID 2717. 1.1% of 300,000 active; in the data active = inhibition above about 75%; inconclusive = no clear call, values can overlap the other calls; tested in HMLE shEcad cells
Mdm2-MdmX conf: human Mdm2/MdmX binding inhibition, confirmed; shares compounds with Mdm2 MdmX PPI; luminescent assay; inhibition, % at 8 µM; 55% of 10,000 active; AID 489028; in the data active = inhibition above about 40%
FLuc counter: full-length luciferase inhibition in Mdm2/MdmX counter-screen | shares compounds with Mdm2 MdmX PPI | SaOS-2 full-length luciferase counterscreen, luminescence | 77% of 6,200 active | AID 504607 | inhibition, % at 8 µM;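 active = mean inhibition at 8 µM reaching about 37%, which flags the compound as non-specific, limit read from the data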;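 also: p53-null SaOS-2 cells with luciferase driven by a doxycycline-inducible promoter; compound on cells about two nights before reading with doxycycline added after day one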
Large screens that a line does not name were inactive (follow-up assays come after a bar, where shown).

CC(C)(C)C1CCC(OC(=O)C[N+]2(C)CCCCC2)CC1 (stereo not drawn)	none
Cc1ccc(S(=O)(=O)CC(CN2CCCCC2)N2CCCCC2)cc1 (stereo not drawn)	none (no result: Mdm2 MdmX PPI, UPR CHOP act, UPR XBP1 act, Beta cell apopt, CSC inhib)
Cc1ccc([N+](=O)[O-])cc1N(CC(=O)Nc1ccc(S(=O)(=O)Nc2cccc(C(F)(F)F)c2)cc1)S(C)(=O)=O	Mdm2 MdmX PPI 55, T cruzi inh 61, Beta cell apopt 99, CSC inhib 100 | Mdm2-MdmX conf 45 | FLuc counter 39
Cc1ccc(C(C)C)c(OCc2nn(CC(=O)c3ccc(Cl)cc3)c3[n+]2CCCCC3)c1	Mdm2 MdmX PPI 97, T cruzi inh 86, Beta cell apopt 136, CSC inhib inconclusive | Mdm2-MdmX conf 74 | FLuc counter inactive
CC1CCN(S(=O)(=O)c2ccc(NC(=O)CN3CCCC3)cc2)CC1	none
COc1cccc(N=c2oc3c(C)ncc(CO)c3cc2C(=O)Nc2ccccc2OC)c1	none (no result: Mdm2 MdmX PPI, UPR CHOP act, UPR XBP1 act, Beta cell apopt, CSC inhib)
Cc1ccc(S(=O)(=O)CC2CSc3nc(N)cc(=O)n32)cc1 (stereo not drawn)	none
COc1cccc(-c2sc3ccc(OC)cc3c2-c2ccc(C(N)=O)cc2)c1	none (no result: T cruzi inh)
CCOC(=O)c1ccc(Nc2cc(C)nc(-c3ccccc3)n2)cc1	Mdm2 MdmX PPI 55.6, CSC inhib 97.1 | Mdm2-MdmX conf 66.2 | FLuc counter 56.9
COC(=O)c1cc2sccc2n1Cc1nc(-c2ccc(Cl)cc2)oc1C	Mdm2 MdmX PPI 51.5 | Mdm2-MdmX conf inactive
Cc1ccc(C(=O)N/N=C\c2ccc([N+](=O)[O-])s2)cn1	T cruzi inh inconclusive
COc1ccc(CN2C(=O)/C(=C/c3ccncc3)SC2=S)cc1	Mdm2 MdmX PPI 75 | Mdm2-MdmX conf 76 | FLuc counter 39
O=C(c1ccc2c(=O)n3c(nc2c1)CCCCC3)N1CCN(c2ccccc2)CC1	none
NC(N)=N/N=C/c1ccc(OCc2ccccc2)cc1	Mdm2 MdmX PPI 55.4, T cruzi inh 71.4, Beta cell apopt 81.8 | Mdm2-MdmX conf inactive
CCOc1ccc(N2C(=O)C3ON(C)C(c4ccc([N+](=O)[O-])cc4)C3C2=O)cc1 (stereo not drawn)	none
COC(=O)c1sccc1NC(=O)/C=C/c1ccc(Cl)cc1Cl	Mdm2 MdmX PPI 56.4 | Mdm2-MdmX conf inactive
COc1ccc(S(=O)(=O)NCC2CCC(C(=O)O)CC2)cc1 (stereo not drawn)	none
CC[C@@]1(C(=O)OC)N[C@H](CN(C)C(=O)Nc2ccc(C(F)(F)F)cc2)[C@@H]2C(=O)N(Cc3ccccc3)C(=O)[C@@H]21	Mdm2 MdmX PPI 84 (no result: T cruzi inh, CSC inhib) | Mdm2-MdmX conf 81 | FLuc counter inactive
CC(C)(C)OC(=O)NCCCCCNC(=O)c1nc[nH]c1C(=O)NCc1ccc(CNC(=O)OC(C)(C)C)cc1	Mdm2 MdmX PPI 53.9 (no result: T cruzi inh) | Mdm2-MdmX conf inactive
COC(=O)c1cc(Cl)c(NC(=O)/C=C/c2ccc(Cl)cc2)cc1OC	Mdm2 MdmX PPI 57.6 | Mdm2-MdmX conf inactive
N#CC1=C2SCC(O)(c3ccccc3)N2C(=O)CC1c1ccccc1F (stereo not drawn)	Mdm2 MdmX PPI 87 | Mdm2-MdmX conf 83 | FLuc counter 40
CCOc1cccc2sc(N(CCCN(C)C)C(=O)c3ccc(S(=O)(=O)N(C)Cc4ccccc4)cc3)nc12	Mdm2 MdmX PPI 74.2 | Mdm2-MdmX conf inactive | FLuc counter 60.1
COc1cccc(OC)c1OCc1cc(C2C3CCCC=C3C(C#N)=C(N)C2(C#N)C#N)c(C)cc1C (stereo not drawn)	Mdm2 MdmX PPI 51 | Mdm2-MdmX conf inactive
O=C(Nc1ccccc1Cl)ON=C1c2ccccc2-c2ccccc21	none (no result: Beta cell apopt, CSC inhib)
C[C@H](NC(=O)c1[nH]cnc1C(=O)N[C@H](C)c1ccccc1)c1ccccc1	none (no result: T cruzi inh)
O=C(CNC1CCCC1)Nc1ccc(S(=O)(=O)N2CCCCC2)cc1	none
CCOc1ccc(C(=O)Nc2ccc(N3CCN(C(C)=O)CC3)cc2)cc1[N+](=O)[O-]	none
Cc1noc(C)c1NC(=O)N(C)C[C@@H]1Oc2ccc(NC(=O)CCC(F)(F)F)cc2CC(=O)N([C@@H](C)CO)C[C@@H]1C	none (no result: T cruzi inh)
COc1ccccc1N(Cc1ccccc1)S(=O)(=O)c1cccc(C(=O)NC2CC(C)(C)NC(C)(C)C2)c1	Mdm2 MdmX PPI 97 | Mdm2-MdmX conf 64 | FLuc counter 72
COc1ccccc1NC(=O)c1cc2c(CO)cnc(C)c2oc1=Nc1cccc(C(N)=O)c1	Mdm2 MdmX PPI 79 | Mdm2-MdmX conf 41 | FLuc counter 90
O=C1N(c2ccccc2C(F)(F)F)O[C@]1(c1ccccc1)C1CCCC1	Mdm2 MdmX PPI 79.3 (no result: T cruzi inh) | Mdm2-MdmX conf 53.2 | FLuc counter 50.2
O=C(N/N=C\c1c(O)ccc2ccccc12)c1ccc(O)cc1	Mdm2 MdmX PPI 68.2 (no result: Beta cell apopt) | Mdm2-MdmX conf 51.8 | FLuc counter inactive
Cn1c(C(=O)O)c(CC(=O)Nc2ccccc2F)c2ccccc21	none
COCCNC(=O)/C(C#N)=C\c1ccc(CNC(=O)C(=O)Nc2ccc(C)c(C)c2)o1	none
CCOC(=O)C1=C(CC)Nc2ccccc2N=C1NC(=O)Nc1ccc(Cl)c(Cl)c1	Mdm2 MdmX PPI 94.1, T cruzi inh 60.9 | Mdm2-MdmX conf 80.4 | FLuc counter 39.2
CC(C)(C)OC(=O)NCCCCCNC(=O)c1nc[nH]c1C(=O)NCC(=O)OCc1ccccc1	Mdm2 MdmX PPI 65.6 (no result: T cruzi inh) | Mdm2-MdmX conf 45.5 | FLuc counter 50.2
